Converted amounts (≈) assume the structure as drawn.
Tests used:
[1] = test system: Mycobacterium tuberculosis; assay: Activity against Mycobacterium tuberculosis H37Rv; format: functional
Mus musculus = assay: Maximum concentration in female C57BL/6 mice administered with 300 mg/kg, po; format: ADME, organism-based; parameters: dose 300 mg/kg, route oral; details: in vivo
Outline: (§1)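 8–10 week old female C57BL/6 mice given one oral gavage dose, generally 300 mg/kg, below the maximum tolerated dose; HCl salts where possible. Tail-vein bleeds were taken from 3 mice at 20 min, 2, 4 and 8 h, and the serum was collected. Tmax and half-life were read off the concentration–time curve.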

[2] = Oral bioavailability in female C57BL/6 mice administered with 300 mg/kg, po; format: ADME, organism-based; details: C57BL/6, mouse, in vivo
Outline: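 Graded Low (BF 1–20), Medium (21–80) or High (>80). Serum was serially diluted with naive mouse serum and added to H37Rv at 10^4 CFU/well, then incubated at 35 °C. Wells scored positive if OD600 was <50% of the untreated control.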

[3] = test system: Mycobacterium tuberculosis; assay: Viable number of Mycobacterium tuberculosis colonies in lungs of infected mice after 9 days of administration of 300 mg/kg; format: functional, Lung
Outline: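 GKO mice infected by low-dose aerosol delivering ~50 bacilli to the lungs. Treatment began 18 days post-infection: 9 daily doses at 300 mg/kg. At day 27 post-infection, lung homogenates were serially diluted onto 7H11 agar and incubated at 37 °C in ambient air for 4 weeks. Result given as Log10 CFU ± SEM and Log10 reduction versus untreated controls.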

[4] = Tmax in female C57BL/6 mice administered with 300 mg/kg, po; format: ADME, organism-based; parameters: dose 300 mg/kg, route oral; details: C57BL/6, mouse, in vivo
Outline: as §1, with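 “collected. […]” for “collected.”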

[5] = Half life in female C57BL/6 mice administered with 300 mg/kg, po; format: ADME, organism-based; parameters: dose 300 mg/kg, route oral; details: C57BL/6, mouse, in vivo; outline: as §1

SMILES	MIC50 [1] [µg/mL]	further results
O=C(Nc1cccc(N2CCN(Cc3ccccc3)CC2)c1)c1ccc([N+](=O)[O-])o1	12.5 (≈ 30.8 µM)	
CN1CCN(c2ccc(CNC(=O)c3ccc([N+](=O)[O-])o3)cc2)CC1	0.2 (≈ 0.581 µM)	
O=C(NCc1ccc(N2CCOCC2)cc1)c1ccc([N+](=O)[O-])o1	0.2 (≈ 0.604 µM)	Cmax (Mus musculus): 3000 ng/mL; bioavailability [2]: 21%
O=C(Nc1cccc(N2CCC(Cc3ccccc3)CC2)c1)c1ccc([N+](=O)[O-])o1	12.5 (≈ 30.8 µM)	
O=C(NCc1ccc(N2CCN(Cc3ccccc3)CC2)cc1)c1ccc([N+](=O)[O-])o1	0.0125 (≈ 0.0297 µM)	Log10 cfu [3]: 7.92
O=C(NCc1cccc(N2CCN(Cc3ccccc3)CC2)c1)c1ccc([N+](=O)[O-])o1	0.1 (≈ 0.238 µM)	
CN1CCN(c2cccc(NC(=O)c3ccc([N+](=O)[O-])o3)c2)CC1	12.5 (≈ 37.8 µM)	
CN(C)c1ccc(CNC(=O)c2ccc([N+](=O)[O-])o2)cc1	0.1 (≈ 0.346 µM)	Log10 cfu [3]: 7.46
O=C(Nc1ccc(N2CCC(Cc3ccccc3)CC2)cc1)c1ccc([N+](=O)[O-])o1	3.13 (≈ 7.72 µM)	
CN1CCN(c2cccc(CNC(=O)c3ccc([N+](=O)[O-])o3)c2)CC1	3.12 (≈ 9.07 µM)	
CN1CCN(c2ccc(NC(=O)c3ccc([N+](=O)[O-])o3)cc2)CC1	12.5 (≈ 37.8 µM)	
O=C(Nc1ccc(N2CCN(c3ccccn3)CC2)cc1)c1ccc([N+](=O)[O-])o1	0.4 (≈ 1.02 µM)	
O=C(Nc1ccc(N2CCN(Cc3ccccc3)CC2)cc1)c1ccc([N+](=O)[O-])o1	0.8 (≈ 1.97 µM)	
O=C(NCc1ccc(N2CCC(Cc3ccccc3)CC2)c(F)c1)c1ccc([N+](=O)[O-])o1	0.2 (≈ 0.457 µM)	
O=C(NCc1ccc(N2CCSCC2)cc1)c1ccc([N+](=O)[O-])o1	0.1 (≈ 0.288 µM)	Cmax (Mus musculus): 820 ng/mL; bioavailability [2]: 1%; Log10 cfu [3]: 7.53
CN1CCN(/N=C\c2ccc(CNC(=O)c3ccc([N+](=O)[O-])o3)cc2)CC1	0.4 (≈ 1.08 µM)	
O=C(NCc1ccc(N2CCS(=O)(=O)CC2)cc1)c1ccc([N+](=O)[O-])o1	12.2 (≈ 32.3 µM)	

SMILES	MIC50 [1] [µg/mL]	further results
O=C(NCc1ccc(N2CC[S+]([O-])CC2)cc1)c1ccc([N+](=O)[O-])o1	3.13 (≈ 8.61 µM)	
O=C(NCc1ccc(N2CCSCC2)c(F)c1)c1ccc([N+](=O)[O-])o1	0.8 (≈ 2.19 µM)	
CN1CCN(c2ccc(CNC(=O)c3ccc([N+](=O)[O-])o3)cc2F)CC1	0.8 (≈ 2.21 µM)	
O=C(Nc1cccc(N2CCN(c3ccccn3)CC2)c1)c1ccc([N+](=O)[O-])o1	3.13 (≈ 7.96 µM)	
O=C(NCc1ccc(N2CCC(Cc3ccccc3)CC2)cc1)c1ccc([N+](=O)[O-])o1	0.8 (≈ 1.91 µM)	
O=C(Nc1cccc(N2CCOCC2)c1)c1ccc([N+](=O)[O-])o1	3.13 (≈ 9.86 µM)	
O=C(Nc1ccc(N2CCOCC2)cc1)c1ccc([N+](=O)[O-])o1	3.13 (≈ 9.86 µM)	
O=C(NCc1cccc(N2CCC(Cc3ccccc3)CC2)c1)c1ccc([N+](=O)[O-])o1	1.56 (≈ 3.72 µM)	
O=C(NCc1ccc(N2CCN(CC3CC3)CC2)cc1)c1ccc([N+](=O)[O-])o1	0.05 (≈ 0.13 µM)	
O=C(NCc1ccc(N2CCN(Cc3ccccc3)CC2)c(F)c1)c1ccc([N+](=O)[O-])o1	0.025 (≈ 0.057 µM)	Cmax (Mus musculus): 1640 ng/mL; bioavailability [2]: 21%; Log10 cfu [3]: 7.65
O=C(NCc1ccc(N2CCOCC2)c(F)c1)c1ccc([N+](=O)[O-])o1	0.4 (≈ 1.15 µM)	
Cl.O=C(NCc1cccc(N2CCN(Cc3ccccc3)CC2)c1)c1ccc([N+](=O)[O-])o1		Tmax [4]: 30 min; Cmax (Mus musculus): 1640 ng/mL; half-life [5]: 78 min; bioavailability [2]: 21%
CN1CCN(c2ccc(CNC(=O)c3ccc([N+](=O)[O-])o3)cc2F)CC1.Cl		Tmax [4]: 30 min
CN(C)c1ccc(CNC(=O)c2ccc([N+](=O)[O-])o2)cc1.Cl		Tmax [4]: 30 min
Cl.O=C(NCc1ccc(N2CCN(Cc3ccccc3)CC2)cc1)c1ccc([N+](=O)[O-])o1		Tmax [4]: 30 min; Cmax (Mus musculus): 2240 ng/mL; half-life [5]: 66 min; bioavailability [2]: > 80%
Cl.O=C(NCc1ccc(N2CCN(CC3CC3)CC2)cc1)c1ccc([N+](=O)[O-])o1		Tmax [4]: 30 min
NNC(=O)c1ccncc1 [ISONIAZID]		Cmax (Mus musculus): > 38400 ng/mL; bioavailability [2]: > 80%; Log10 cfu [3]: 3.88
